Results taken from ChEMBL document CHEMBL1149424, “Synthesis of functionalized 1,8-naphthyridinones and their evaluation as novel, orally active CB1 receptor inverse agonists” (Bioorg Med Chem Lett, 2006).

What was measured:
Cannabinoid receptor 1 = Cannabinoid receptor 1 (Homo sapiens, UniProt P21554); test: Binding affinity at the CB1 receptor
Cannabinoid receptor 2 = Cannabinoid receptor 2 (Homo sapiens, UniProt P34972); test: Binding affinity at the CB2 receptor
[1] = Plasma clearance in Beagle dog; format: ADME, organism-based, Canis lupus familiaris
[2] = Half life in C57BL/6 mouse; format: ADME, organism-based; details: in vivo
Mus musculus [3] = test: Reduction in body weight overnight (18 hrs) in wild type C57BL/6 mice at 10 mg/kg; format: functional; design: scale not given: the % may be the effect or the level left
In short: (§1)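 Ad libitum fed 12-week-old male C57BL/6 mice, n = 12 per group, given the compound orally at 1, 3 or 10 mpk in 0.225% methylcellulose/10% Tween 80 about 30 min before the dark phase. Food intake measured at 2 h and overnight. Overnight (18 h) body weight gain recorded and compared with vehicle.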

[4] = Half life in Sprague-Dawley rat; format: ADME, organism-based; details: in vivo
[5] = Plasma clearance in Sprague-Dawley rat; format: ADME, organism-based
[6] = Oral bioavailability in Beagle dog; format: ADME, organism-based, Canis lupus familiaris; details: in vivo
[7] = Rat brain to plasma ratio at 4 hrs post iv dosing; format: ADME, organism-based; details: Sprague-Dawley
In short: (§2)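 Sprague–Dawley rats were dosed intravenously as part of a pharmacokinetic profile. Brain and plasma concentrations were sampled at 0.25 h and at 4 h post-dose and expressed as a brain-to-plasma ratio.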

[8] = Rat brain to plasma ratio at 0.25 hrs post iv dosing; format: ADME, organism-based; details: Sprague-Dawley; in short: as §2
[9] = Oral bioavailability in C57BL/6 mouse; format: ADME, organism-based; details: in vivo
Rattus norvegicus [10] = test: Reduction in food intake in SD rat at 18 hrs after administration of 1.0 mg/kg, po; format: functional, Sprague-Dawley; design: scale not given: the % may be the effect or the level left
In short: (§3)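 Diet-induced obese Sprague–Dawley rats, six per treatment group, dosed orally with the compound in 10% Tween 80 in water 30–60 min before dark onset. Food cups weighed every 5 min in an automated system over the 18 h after dosing. Overnight body weight change also recorded. Suppression is expressed relative to vehicle-treated controls.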

Mus musculus [11] = test: Reduction in food intake in wild type C57BL/6 mice at 2 hrs after administration of 10 mg/kg, po; format: functional; design: scale not given: the % may be the effect or the level left; in short: as §1
[12] = Half life in Beagle dog; format: ADME, organism-based, Canis lupus familiaris; details: in vivo
[13] = Plasma clearance in C57BL/6 mouse; format: ADME, organism-based
[14] = Oral bioavailability in Sprague-Dawley rat; format: ADME, organism-based; details: in vivo
[15] = Oral bioavailability in rhesus macaque; format: ADME, organism-based, Macaca mulatta; details: rhesus monkey, in vivo
[16] = Plasma clearance in rhesus macaque; format: ADME, organism-based, Macaca mulatta; details: rhesus monkey
Rattus norvegicus [17] = test: Reduction in food intake in SD rat at 18 hrs after administration of 3.0 mg/kg, po; format: functional, Sprague-Dawley; design: scale not given: the % may be the effect or the level left; in short: as §3
Rattus norvegicus [18] = test: Reduction in food intake in SD rat at 18 hrs after administration of 0.3 mg/kg, po; format: functional, Sprague-Dawley; design: scale not given: the % may be the effect or the level left; in short: as §3
[19] = Half life in rhesus macaque; format: ADME, organism-based, Macaca mulatta; details: rhesus monkey, in vivo

Cannabinoid receptor 1, sequence (P21554 whole entry): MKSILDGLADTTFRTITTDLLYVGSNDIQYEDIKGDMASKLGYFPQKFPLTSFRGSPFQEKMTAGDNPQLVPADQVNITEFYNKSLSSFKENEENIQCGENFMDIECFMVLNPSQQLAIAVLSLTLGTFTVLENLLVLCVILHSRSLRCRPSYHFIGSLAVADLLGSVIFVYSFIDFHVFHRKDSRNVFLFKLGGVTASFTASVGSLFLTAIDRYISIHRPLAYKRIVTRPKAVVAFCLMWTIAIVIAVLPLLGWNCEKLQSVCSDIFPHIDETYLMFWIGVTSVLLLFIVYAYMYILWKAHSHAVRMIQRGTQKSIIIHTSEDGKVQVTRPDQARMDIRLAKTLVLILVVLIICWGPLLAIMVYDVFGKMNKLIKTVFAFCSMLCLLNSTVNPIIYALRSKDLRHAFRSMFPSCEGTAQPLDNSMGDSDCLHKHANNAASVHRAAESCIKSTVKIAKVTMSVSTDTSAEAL
Cannabinoid receptor 2, sequence (P34972 whole entry): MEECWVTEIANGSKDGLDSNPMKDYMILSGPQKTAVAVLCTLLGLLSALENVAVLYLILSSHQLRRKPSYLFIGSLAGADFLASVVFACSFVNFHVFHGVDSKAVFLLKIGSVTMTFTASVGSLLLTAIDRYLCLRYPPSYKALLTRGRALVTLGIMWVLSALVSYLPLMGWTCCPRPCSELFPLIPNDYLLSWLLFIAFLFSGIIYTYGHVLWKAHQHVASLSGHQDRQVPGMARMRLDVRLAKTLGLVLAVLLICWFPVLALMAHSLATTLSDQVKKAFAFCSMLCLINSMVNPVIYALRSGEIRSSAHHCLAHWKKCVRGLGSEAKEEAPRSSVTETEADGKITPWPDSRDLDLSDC

Row | SMILES | IC50 (Cannabinoid receptor 1) | IC50 (Cannabinoid receptor 2) | other results
1 | CC(=O)Nc1c(C#N)c(=O)n(C)c2nc(-c3ccc(Cl)cc3Cl)c(-c3ccc(Cl)cc3)cc12 | 35 nM | 720 nM | 
2 | CC(=O)c1c(NC(=O)CO)c2cc(-c3ccc(Cl)cc3)c(-c3ccc(Cl)cc3Cl)nc2n(C)c1=O | 46 nM | 3600 nM | 
3 | CC(=O)c1c(C)c2cc(-c3ccc(Cl)cc3)c(-c3ccc(Cl)cc3Cl)nc2n(C)c1=O | 55 nM | 1400 nM | 
4 | CC(=O)Nc1c(C(C)=O)c(=O)n(C)c2nc(-c3ccc(Cl)cc3Cl)c(-c3ccc(Cl)cc3)cc12 [NAPHTHYRIDINONE] |  | 4100 nM | clearance [1]: 4.4 mL/min/kg; half-life [2]: > 8 h; Activity (Mus musculus [3]): 88%; half-life [4]: > 8 h; clearance [5]: 12 mL/min/kg; bioavailability [6]: 100%; Kp at 4 h [7]: 2.7; Kp at 0.25 h [8]: 0.9; bioavailability [9]: 70%; Activity (Rattus norvegicus [10]): 39%; Activity (Mus musculus [11]): 49%; half-life [12]: > 24 h; clearance [13]: 13.9 mL/min/kg; bioavailability [14]: 93%; bioavailability [15]: 96%; clearance [16]: 1.4 mL/min/kg; Activity (Rattus norvegicus [17]): 68%; Activity (Rattus norvegicus [18]): 22%; half-life [19]: 22 h
5 | COCCn1c(=O)c(C(C)=O)c(NC(C)=O)c2cc(-c3ccc(Cl)cc3)c(-c3ccc(Cl)cc3Cl)nc21 | 3.7 nM | 1800 nM | 
6 | CC(=O)c1c(N)c2cc(-c3ccc(Cl)cc3)c(-c3ccc(Cl)cc3Cl)nc2n(C)c1=O | 120 nM | 1100 nM | 
7 | CC(=O)Nc1c(C(C)=O)c(=O)n(CC(C)C)c2nc(-c3ccc(Cl)cc3Cl)c(-c3ccc(Cl)cc3)cc12 | 2.3 nM | 6200 nM | 
8 | CC(=O)Nc1c(C(C)=O)c(=O)n(CC2CCCO2)c2nc(-c3ccc(Cl)cc3Cl)c(-c3ccc(Cl)cc3)cc12 (centres undefined) | 5.2 nM | 1400 nM | 
9 | COc1c(NC(C)=O)c2cc(-c3ccc(Cl)cc3)c(-c3ccc(Cl)cc3Cl)nc2n(C)c1=O | 24 nM | 1100 nM | 
10 | COCC(=O)Nc1c(C(C)=O)c(=O)n(C)c2nc(-c3ccc(Cl)cc3Cl)c(-c3ccc(Cl)cc3)cc12 | 24 nM | 3200 nM | 
11 | CC(=O)c1c(N(C)C)c2cc(-c3ccc(Cl)cc3)c(-c3ccc(Cl)cc3Cl)nc2n(C)c1=O | 96 nM | 1400 nM | 
12 | CC(=O)Nc1c(C(C)=O)c(=O)n(Cc2ccccc2)c2nc(-c3ccc(Cl)cc3Cl)c(-c3ccc(Cl)cc3)cc12 | 2.3 nM | 5100 nM | 
13 | CC(=O)Nc1c(C(C)C)c(=O)n(C)c2nc(-c3ccc(Cl)cc3Cl)c(-c3ccc(Cl)cc3)cc12 | 15 nM | 5400 nM | 
14 | CC(=O)Nc1c(N(C)C)c(=O)n(C)c2nc(-c3ccc(Cl)cc3Cl)c(-c3ccc(Cl)cc3)cc12 | 20 nM | 2500 nM | 
15 | CC(=O)Nc1c(C)c(=O)n(C)c2nc(-c3ccc(Cl)cc3Cl)c(-c3ccc(Cl)cc3)cc12 | 26 nM | 1500 nM | 
16 | CC(=O)Nc1c(C(C)=O)c(=O)[nH]c2nc(-c3ccc(Cl)cc3Cl)c(-c3ccc(Cl)cc3)cc12 | 77 nM | 1400 nM | 
17 | CC(=O)Nc1cc(=O)n(C)c2nc(-c3ccc(Cl)cc3Cl)c(-c3ccc(Cl)cc3)cc12 | 110 nM | 380 nM | 
18 | CC(=O)Nc1c(C(C)=O)c(=O)n(CCO)c2nc(-c3ccc(Cl)cc3Cl)c(-c3ccc(Cl)cc3)cc12 | 32 nM | 1500 nM | 
